Screens: PubChem, several laboratories
This is a sample that favours compounds with a hit; in the whole collection about 1.7% have one here.
JMJD2C inh: inhibitors of GASC-1 histone demethylase, primary screen, biochemical, fluorescence, DELFIA europium; Lysine-specific demethylase 4C (Homo sapiens), Q9H3R0; GST-JMJD2C(1-420) H3K9me3 demethylation; inhibition, % at 2.35 µM; 330,000 tested, 0.069% active;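 active = more than half of a compound's replicate wells show inhibition beyond 50%, single wells judged on their own value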;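 also: signal counts dimethyl H3K9 product captured on neutravidin plate; 0% = median of DMSO wells and 100% = 0.3 times that DMSO median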
T cell HTS: modulators of CD8 T cell-vesicle binding, primary screen, mouse 2C CD8+ T cells, flow cytometry. 2C CD8+ T cell-vesicle binding; hits give low values. response (vesicle binding), % at 7 µM. 330,000 tested, 0.068% active. AID 2052, 2009;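 active = response, share of CD8 T cells binding vesicles, and their 90th percentile fluorescence all below set limits, cut at about 80% in these data, passing the limit was not always enough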;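 also: values below 100% mean blocked vesicle binding to the CD8+ T cells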
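Read-out – percent CD8+ FL2 mean versus row control · System – murine 2C transgenic CD8+ T lymphocytes · Times – 1.5 h cell–vesicle binding at 37 °C, then 20 min icy labelling · Control set – naked vesicles low, QL9 vesicles with vehicle high · Detection – cytometric PE anti-B7-1 and Alexa647 anti-CD8 signals after 1% paraformaldehyde fixation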
HTR2A ag: mouse Htr2a agonists via beta-arrestin recruitment, primary screen, cell-based, luminescence | 5-hydroxytryptamine receptor 2A (Mus musculus), P35363 | CHO-K1 mHTR2A beta-arrestin complementation; percent of 30 µM serotonin response | activation, % at 7.6 µM | 360,000 tested, 0.66% active | AID 624169, 2012;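 active = activation above a run cutoff, the mean activation of all tested compounds plus 3 SD, cut at about 14% in these data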;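 also: 0% = plate median of compound wells and 100% = 30 µM serotonin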
PP5 inh: PP5 phosphatase inhibitors, primary screen, biochemical, fluorescence; Serine/threonine-protein phosphatase 5 (Homo sapiens), P53041; purified PP5c, OMFP substrate fluorescence; inhibition, % at 6.7 µM; 320,000 tested, 0.18% active; AID 1987, 2009;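 active = inhibition above the campaign's mean inhibition across all tested compounds plus 3 SD, cut at about 9.5% in these data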;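 also: 0% = DMSO only and 100% = 100 µM cantharidin control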
PP1 counter: PP1-alpha phosphatase inhibitors, primary screen, counter-screen for PP5 inhibitor project, biochemical, fluorescence, OMFP substrate, single point | AID 2235, 2010 | Serine/threonine-protein phosphatase PP1-alpha catalytic subunit (Homo sapiens), P62136 | purified PP1alpha | inhibition, % at 6.7 µM | 320,000 tested, 0.9% active;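 active = inhibition above the mean inhibition of all tested compounds plus 3 SD, computed separately for each screening campaign, cut at about 15% in these data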
Target sequence (P62136 whole entry, looked up): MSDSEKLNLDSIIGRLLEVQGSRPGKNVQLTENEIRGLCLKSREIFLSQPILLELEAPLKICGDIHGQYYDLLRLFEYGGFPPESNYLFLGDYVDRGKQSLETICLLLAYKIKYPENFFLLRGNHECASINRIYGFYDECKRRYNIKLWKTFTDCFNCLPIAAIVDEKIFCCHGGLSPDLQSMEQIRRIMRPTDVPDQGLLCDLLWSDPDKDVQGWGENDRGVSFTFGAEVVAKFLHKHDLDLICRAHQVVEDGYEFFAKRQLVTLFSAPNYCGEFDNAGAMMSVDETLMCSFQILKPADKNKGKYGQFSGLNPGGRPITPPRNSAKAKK
OPRM1 ag: OPRM1 agonists via beta-arrestin recruitment, confirmation, counter-screen for mouse HTR2A agonist project, cell-based, luminescence, single concentration; AID 624380, 2012; activation, % at 9.3 µM; 2,300 tested, 5.3% active; shares compounds with HTR2A ag; U2OS OPRM1 beta-arrestin PathHunter; DMSO 0%, DAMGO 9.3 µM 100%;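 active = mean activation above the mean of DMSO-only wells plus 3 SD, cut at about 0.5% in these data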
m5-HT2A ag conf: mouse HTR2A agonists, beta-arrestin recruitment, confirmation, cell-based, luminescence, CHO-K1 PathHunter, triplicate | shares compounds with HTR2A ag | DMSO 0%, 30 µM serotonin 100% | 2,300 tested, 19% active | activation, % at 7.6 µM;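 active = mean activation across triplicates above the hit threshold derived in the original primary screen, cut at about 15% in these data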
Numbers without * were called inactive; i = inactive; x = not tested or not shown; ! = not confirmed by another sample.

SMILES	JMJD2C inh	T cell HTS	HTR2A ag	PP5 inh	PP1 counter	OPRM1 ag	m5-HT2A ag conf
O=C(N/N=C\c1c(O)ccc2ccccc12)c1ccc(O)cc1	-2	122	-2	4	4	x	x
CCCCN(CC)CCCNC(=O)CC1Oc2ccccc2NC1=O (configuration not stated)	-2	195	27*	4	-10	-1	90*
CCCCn1c(/C=C/c2ccco2)nc2ccccc21	1	480	-3	1	4	x	x
Cc1ccccc1CN(C)C(=O)COC(=O)CSc1ccc([N+](=O)[O-])cc1	33	314	-8	-1	-1	x	x
O=C(CN(C(=O)CNC(=O)c1cccs1)c1ccccc1F)NC1CCCC1	-11	299	0	0	-2	x	x
CC1(C(=O)NCCC#N)CCN1C(=O)c1ccccc1CCc1ccccc1 (configuration not stated)	x	x	2	x	x	x	x
O=C(SCc1c(O)c2ccccc2oc1=O)c1ccccc1	x	x	3	x	x	x	x
O=C(NCC1CCCO1)NC1CCCCC1 (configuration not stated)	-15	568	17*	-1	4	-1	-4
CC(C)N1C(=O)CCC1C(=O)NCc1cccs1 (configuration not stated)	43	798	23*	3	-2	-1	-3
COC(=O)c1ccn(CSc2c(F)c(F)cc(F)c2F)n1	8	652	8	1	0	x	x
Cc1cc(-c2cccs2)c2c(n1)sc1c(=O)[nH]c(=O)[nH]c12	-1	179	17*	0	6	-1	-3
O=C(c1ccc(S(=O)(=O)c2ccccc2Cl)c([N+](=O)[O-])c1)N1CCCCCC1	6	624	5	-1	1	x	x
COc1cc(/C=C2/NC(=O)NC2=O)ccc1OCC(=O)Nc1ccc(F)cc1	0	270	3	3	10	x	x
COc1ccc(CC(=O)Nc2c3c(nn2C(C)(C)C)CS(=O)(=O)C3)cc1OC	-3	339	12	-2	-1	x	x
CCN(CC)CCn1c(NC(=O)c2ccc(Cl)cc2)nc2ccccc21	12	33	18*	0	4	x	12
CC[C@]12c3[nH]c4cc(CCC(=O)N(C)C)ccc4c3CCN1C(=O)[C@@H](CC(=O)NC/C=C(\C)CCC=C(C)C)C[C@@H]2C(=O)N1CCN(C(=O)c2ccco2)CC1	x	x	-10	x	x	x	x
Cc1ccc(S(=O)(=O)NCCCCC(NC(=O)OC(C)(C)C)C(=O)O)cc1 (configuration not stated) (tested in a mixture with another compound)	-10	181	3	1	-3	x	x
CC(=O)N1CCOc2cc(S(=O)(=O)N3CCN(c4ccccc4)CC3)c(Cl)cc21	-6	220	25*	1	-3	-1	-5
COc1cc(Br)cc(CN2CCN(c3ncccn3)CC2)c1O	3	241	33*	x	x	0	106*
CCn1c(CNC(=O)c2ccco2)nnc1SCC(=O)Nc1cc(C)c(C)cc1Br	0	378	15*	3	-2	1.0*	4
O=C1C(=O)N(CCS(=O)(=O)c2ccccc2)c2ccc(Cl)cc21	-1	209	-3	0	1	x	x
COCC(C)NCC(=O)NC(C)CCc1ccccc1 (configuration not stated)	14	176	-1	3	1	x	x
CCN(CCCNC(=O)C1CCCN(S(=O)(=O)c2cnc[nH]2)C1)c1ccccc1 (configuration not stated)	-10	317	18*	0	-6	0	-2
Cc1ccc(N(Cc2ccccc2)C(=O)c2ccc(F)c(S(=O)(=O)N3CCOCC3)c2)cc1	7	390	2	2	-2	x	x
COc1ccc(Cl)cc1S(=O)(=O)N1CCN=C1C	3	686	24*	-3	0	0	-1
SMILES	JMJD2C inh	T cell HTS	HTR2A ag	PP5 inh	PP1 counter	OPRM1 ag	m5-HT2A ag conf
OC(COCC1COc2ccccc2O1)CN1CCN(c2ccccc2F)CC1 (configuration not stated)	-20	149	15*	1	-2	0	36*
CCCCN(C=O)c1c(CC)nc2ccc(C(=O)N3CCN(S(=O)(=O)CC)CC3)cn12	x	x	7	x	x	x	x
CCc1nnc(NC(=S)Nc2ccccc2)s1	-8	364	-3	0	2	x	x
COc1ccc(CN2CCN(C(=O)c3ccco3)CC2)c(OC)c1OC	4	492	29*	-1	3	-1	78*
Cc1ccc(OCC(=O)O)c(O)c1	x	x	6	x	x	x	x
COc1ccc(/C=N/NC(=O)c2nn(-c3ccccc3)c(=O)c3c(N)scc23)cc1	-11	164	-3	3	7	x	x
CSc1ccc(N2CCN(CCCNC(=O)Nc3ccccc3F)CC2)cc1	0	203	17*	2	-3	0	39*
COc1cc(NC(=O)c2c(F)c(F)c(OC)c(F)c2F)ccc1NC(=O)c1cccs1	8	689	16*	3	0	-1	-6
C[C@H](O)CC(=O)O	x	120	16*!	-1	-4	0	-4
COc1cccc(NC(=O)c2cc3c(=O)n4ccccc4nc3n(CC(C)C)c2=N)c1	-39	660	4	-5	8	x	x
COc1cc(CN2CCN(Cc3c[nH]c4ccccc34)CC2CCO)cc(OC)c1 (configuration not stated)	8	167	19*	x	x	-1	5
C=CCn1c(SCC(=O)Nc2cc(C)on2)nc2sc3c(c2c1=O)CCCC3	x	220	-1	0	-2	x	x
COc1ccc(N(C)C(=O)c2cc3c(s2)-c2ccc(Cl)cc2S(=O)(=O)C3)c(OC)c1	-4	454	14*	0	3	0	-5
CCOC(=O)C1CCN(S(=O)(=O)c2c(C)n(C)c(=O)n(C)c2=O)CC1	35	481	21*	1	-1	-1	-1
CC1CCCN(C(=O)CSCC(=O)Nc2nc(-c3cccs3)cs2)C1 (configuration not stated)	12	0	15*	1	4	-1	3
Cc1onc(-c2c(Cl)cccc2Cl)c1C(=O)N(C)Cc1ccccc1	8	209	-2	1	2	x	x
CCCS(=O)(=O)c1nc(S(=O)(=O)c2ccc(C)cc2)c(N2CCC(C(N)=O)CC2)s1	1	258	5	1	-2	x	x
C=C(C)c1cccc(C(C)(C)NC(=O)Nc2cc(C)ccn2)c1	1	709	35*	3	3	0	30*
